The source of these data is ChEMBL document CHEMBL3853289, “Eucarobustols A-I, Conjugates of Sesquiterpenoids and Acylphloroglucinols from Eucalyptus robusta” (J Nat Prod, 2016).

Bounds are passed on as bounds.

In assay [1] the target is T1, Tyrosine-protein phosphatase non-receptor type 1 (Homo sapiens, UniProt P18031).
T1 sequence (P18031 whole entry): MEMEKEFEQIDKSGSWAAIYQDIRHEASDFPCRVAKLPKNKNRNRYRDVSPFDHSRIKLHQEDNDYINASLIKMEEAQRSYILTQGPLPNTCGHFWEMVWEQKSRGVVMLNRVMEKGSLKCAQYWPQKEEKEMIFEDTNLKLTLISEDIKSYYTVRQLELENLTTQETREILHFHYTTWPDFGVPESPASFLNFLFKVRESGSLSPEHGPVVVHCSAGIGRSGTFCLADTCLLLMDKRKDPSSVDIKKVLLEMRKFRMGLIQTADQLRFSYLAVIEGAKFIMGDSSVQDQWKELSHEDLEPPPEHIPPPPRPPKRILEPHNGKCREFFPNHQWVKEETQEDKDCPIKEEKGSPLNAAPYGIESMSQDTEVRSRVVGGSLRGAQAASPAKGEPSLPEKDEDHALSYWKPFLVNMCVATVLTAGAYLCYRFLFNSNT
As to the kind of experiment: Inhibition of PTP1B (unknown origin) using pNPP as substrate after 3 mins by colorimetric analysis.

The nature of assay [2]: Cytotoxicity against human HL60 cells assessed as reduction in cell viability after 72 hrs by MTT assay. The format is functional, cell-based. Particulars: HL-60, 72 h. The method in brief:
(§1)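 Cytotoxicity was tested against the HL-60 human leukemia and A-549 human lung adenocarcinoma lines, with adriamycin as the positive control. Potency was expressed as IC50.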
On the technique in general: Tetrazolium assays rely on reduction of a dye to a coloured formazan, in cell work by metabolically active cells.

Assay [3] can be described thus: Cytotoxicity against human A549 cells assessed as reduction in cell viability incubated for 72 hrs by SRB assay. The format is functional, cell-based. The conditions noted are these: A549, 72 h. The method in brief: as §1

One may read the IC50 as the concentration that gives 50% inhibition. Regarding `CC(C)CC(=O)c1c(O)c(C=O)c(O)c(C[C@@]2(C)CC[C@H]3C2=C[C@H](C(C)(C)O)CC[C@H]3C)c1O`, the IC50 in assay [1] is 4.3 µM; in assay [2], more than 10 µM; in assay [3] it was more than 10 µM.

With `CC(C)C[C@@H](c1c(O)c(C=O)c(O)c(C=O)c1O)[C@@]1(C)CC[C@@H]2[C@@H]1[C@H]1[C@@H](CC[C@]2(C)O)C1(C)C`, the half-maximal inhibitory concentration (IC50) in assay [1] is 5.6 µM; in assay [2] it was more than 10 µM; in assay [3], more than 10 µM.

Take `CC(C)C[C@H](c1c(O)c(C=O)c(O)c(C=O)c1O)[C@@H]1CC[C@@](C)(O)[C@@H]2[C@@H]3[C@H](CC[C@]21C)C3(C)C`: the IC50 in assay [2] and in assay [3] was more than 10 µM each time.

Consider `CC(=O)CC[C@@H]1[C@H]([C@H]2C(=O)CC[C@]2(C)[C@H](CC(C)C)c2c(O)c(C=O)c(O)c(C=O)c2O)C1(C)C`, for which the IC50 in assay [2] and in assay [3] was more than 10 µM in each case.

Regarding `CO[C@]1(C)CC[C@@H]2[C@H]([C@H]3[C@H]1CC[C@]3(C)[C@@H](CC(C)C)c1c(O)c(C=O)c(O)c(C=O)c1O)C2(C)C`, the figures for the IC50 in assay [1], in assay [2] and in assay [3] were 4.1 µM, more than 10 µM and more than 10 µM, respectively.

Turning to `C=C1CC[C@@H]2[C@H]([C@H]3[C@H]1CC[C@]3(C)[C@@H](CC(C)C)c1c(O)c(C=O)c(O)c(C=O)c1O)C2(C)C` [MACROCARPAL C], the IC50 in assay [2] and in assay [3] was more than 10 µM each time.

`CC(C)CC(c1c(O)c(C=O)c(O)c(C=O)c1O)[C@@]1(C)CC[C@H]2C1=C[C@H](C(C)(C)O)CC[C@H]2C` (some centres not stated): the IC50 in assay [2] and in assay [3] was more than 10 µM each time.

As for `CC(C)C[C@H](c1c(O)c(C=O)c(O)c(C=O)c1O)[C@@]1(C)CC[C@@H]2[C@@H]1[C@H]1[C@@H](CC[C@@]2(C)O)C1(C)C` [MACROCARPAL B], the IC50 in assay [2] and in assay [3] was more than 10 µM in each case.

Compound `CC(C)C[C@H](c1c(O)c(C=O)c(O)c(C=O)c1O)[C@H]1CC[C@@H](C)[C@@]2(C)C1=CC[C@@H]1[C@H]2C1(C)C` gave a half-maximal inhibitory concentration (IC50) in assay [1] of 1.3 µM.

As to `C=C(C)[C@@H]1C=C2[C@@H](C)CC[C@@H]([C@@H](CC(C)C)c3c(O)c(C=O)c(O)c(C=O)c3O)[C@]2(C)CC1`, in assay [1], half-maximal inhibition (IC50) required 2.9 µM.

For the compound `CC(C)C[C@@H](c1c(O)c(C=O)c(O)c(C=O)c1O)[C@@]1(C)CC[C@@H]2[C@@H]1[C@H]1[C@@H](CC[C@@]2(C)O)C1(C)C` [MACROCARPAL A], the half-inhibitory concentration (IC50) in assay [2] and in assay [3] was more than 10 µM in each case.

In the case of `CC(C)C[C@@H](c1c(O)c(C=O)c(O)c(C=O)c1O)[C@@H]1CC[C@@](C)(O)[C@@H]2[C@@H]3[C@H](CC[C@]21C)C3(C)C`, the IC50 in assay [2] and in assay [3] was more than 10 µM in each case.

Take `CC1=C2CC[C@](C)([C@@H](CC(C)C)c3c(O)c(C=O)c(O)c(C=O)c3O)[C@H]2[C@H]2[C@@H](CC1)C2(C)C`: the figures for the IC50 in assay [1], in assay [2] and in assay [3] were 4.5 µM, more than 10 µM and more than 10 µM, respectively.

As for `CC(C)C[C@H](c1c(O)c(C=O)c(O)c(C=O)c1O)[C@@]1(C)CC=C2[C@H](C)CC[C@@H]3[C@H]([C@@H]21)C3(C)C`, the values for the IC50 in assay [1], in assay [2] and in assay [3] were 3 µM, more than 10 µM and more than 10 µM, respectively.

For the compound `CC(C)C[C@@H](c1c(O)c(C=O)c(O)c(C=O)c1O)[C@@]1(C)CC=C2[C@H](C)CC[C@@H]3[C@H]([C@@H]21)C3(C)C`, the IC50 in assay [1] was 1.8 µM; in assay [2] it was more than 10 µM; in assay [3], more than 10 µM.

Consider `CC(C)C[C@@H](c1c(O)c(C=O)c(O)c(C=O)c1O)[C@@]1(C)CCC2=C1[C@H]1[C@@H](CC[C@H]2C)C1(C)C`, for which the figures for the IC50 in assay [1], in assay [2] and in assay [3] were 1.6 µM, more than 10 µM and more than 10 µM, respectively.

Turning to `CC(C)C[C@H](c1c(O)c(C=O)c(O)c(C=O)c1O)[C@@]1(C)CC[C@H]2C1=C[C@H](C(C)(C)O)CC[C@H]2C`, the IC50 in assay [2] and in assay [3] was more than 10 µM in each case.

As for `CC(C)CC(c1c(O)c(C=O)c(O)c(C=O)c1O)C1CC[C@@H](C)C2=C[C@H](C(C)(C)O)CC[C@]21C` (some centres not stated), the half-inhibitory concentration (IC50) in assay [2] and in assay [3] was more than 10 µM throughout.

In assay [1], `CC(C)C[C@@H](c1c(O)c(C=O)c(O)c(C=O)c1O)[C@H]1CC[C@@H](C)[C@@]2(C)C1=CC[C@@H]1[C@H]2C1(C)C` registered a 50% inhibitory concentration (IC50) of 4.3 µM.
